Results: the EternaBench riboswitch data

System: MS2 coat protein
Assay: apparent Kd, MS2 coat protein; higher = weaker binding; RNA-MaP array; theophylline 2 mM where present
Outline: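 The apparent Kd comes from binding curves fitted cluster by cluster, filtered, and summarised as a median. Those curves followed SNAP-549-labelled MS2 coat protein from 0.7 or 1.5 nM, doubling to 3 µM, on Illumina sequencing-chip clusters where stalled E. coli RNA polymerase had transcribed the designs, without and then with constant ligand. The buffer was 100 mM Tris-HCl pH 7.5, 80 mM KCl, 4 mM MgCl2, BSA, DTT, yeast tRNA and Tween-20, and green signal was normalised to red-channel RNA signal and control-cluster median Fmax.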

[1] = designed as: ON switch for theophylline, no ligand
[2] = ligand present: theophylline, designed as: ON switch for theophylline
[3] = designed as: OFF switch for theophylline, no ligand
[4] = ligand present: theophylline, designed as: OFF switch for theophylline

Sequence	apparent Kd [1]	apparent Kd [2]	apparent Kd [3]	apparent Kd [4]
CGCACAGAGAAUGAUACCAGCGAGGAAGCGACAUGAGGAUCACCCAUGUGCGAAUGAUCCCGCCCUUGGCAGCGUAAGUGAUCCC	111 nM	71.3 nM		
CGUGAUCCCUGUGAUACCAGAAGUACAUGAGGAUCACCCAUGUCAAACACAAAACCAAGCUUCCCUUGGCAGCAUAGUCGUUAAG	238 nM	1310 nM		
CGUGUGCGUUCUGAUACCAGAGACAUGAGGAUCACCCAUGUCCGAUCGUCCUGCCUCAGACUCCCUUGGCAGCAGGUUUUGUGCU			45.7 nM	60.9 nM
CUAGGAAACUAGUAAGGGUGGUAUUGAGAUACCAGUACAGAAAUGUACCCUUGGCAGCUCACUGCAACAUGAGGAUCACCCAUGU			24.1 nM	55.9 nM
CUGCCAUGCAGAGAUACCAGUGCGCUCAGCACAUGAGGAUCACCCAUGUUGGCUGCCGAUCACCCUUGGCAGCUCUGCAUGGCAG	10.8 nM	7.62 nM		
CUUGGUAGAUCCUAGCUGCCAAGAGGUGAUACCAGCAUCGAAAGAUGCCCUUGGCAGCACCAACAUGAGGAUCACCCAUGUAAUA	70.7 nM	339 nM		
GAUGAUAUUGCAGAUACCAGACACAUGAGGAUCACCCAUGUCGUUGGGUAGCUGGGUCGUGUCCCUUGGCAGCUGCGAUAUCAUC			23.3 nM	138 nM
GCAAUACAUGAGGAUCACCCAUGUGCAGAUACCAGAGGUGCGUGCCUCCCUUGGCAGCUGCGACGCUCUGGAAGCUUGUGUGUCU			19.4 nM	25.2 nM
GCACCAGGUACGGAUACCAGAAUUUGCCAAUUGGGUGAACAUGAGGAUCACCCAUGUUAUUUCCCUUGGCAGCCGUACCUGGUGC			8.75 nM	15.9 nM
GCACCAGGUACGGAUACCAGAGCAAGCCAAAUGAGUGAACAUGAGGAUCACCCAUGUUUGCUCCCUUGGCAGCCGUACCUGGUGC			9.34 nM	45.2 nM
GCACCAGGUACGGAUACCAGCUAUAGGCCCUAUGGGCGACAUGAGGAUCACCCAUGUAAUGGCCCUUGGCAGCUGUACCUGGUGC	169 nM	11.3 nM		
GCUGGGUGCGCAAGGACCUGGCGUUGCGAUACCAGCACGGUAACGUGCCCUUGGCAGCGCACAUGAGGAUCACCCAUGUGGUGUU			276 nM	310 nM
GCUUGGGUGGCCCAGCCCUGGCAGGGCGAUACCAGCACGGUAACGUGCCCUUGGCAGCGCACAUGAGGAUCACCCAUGUGGUGCG			127 nM	266 nM
GGAUAGAUAGGAGAUACCAGAUACAUAAACAUGAGGAUCACCCAUGUGUCUGCACUAAGUAUCCCUUGGCAGCUCGGAGAUCUGA	17.6 nM	15 nM		
GGCCUUGCGGGCGCCCGCAAGGCCGCGGAUACCAGCGAGGUCCAUCGCCCUUGGCAGCCGAACAUGAGGAUCACCCAUGUCGGUU	11 nM	13.4 nM		
GGGUAUGAUCCGGAUACCAGCGAACAUGAGGAUCACCCAUGUGACCUAAGAUAGGCUCUACGCCCUUGGCAGCCGCGAUCGCGUU	24.8 nM	16.1 nM		
GUGAGGUUUGAUGAUACCAGAUGUGGUGGGAACAUGAGGAUCACCCAUGUUGUGAAACAGGUCCCUUGGCAGCAUGAGAGAGCUU	47.8 nM	44.3 nM		
UAUUUGGUGCGCGAGCGUUGGAUAAUUGAUACCAGUGAAGAAGAGCGCCCUUGGCAGCGAAUCCUAACAUGAGGAUCACCCAUGU	41 nM	56.7 nM		
UCACAUGAGGAUCACCCAUGUACAGGCGAUACCAGCCGUACAUUGGGCCCUUGGCAGCGCAUCGAGACCUUUAUAAGCACCUCGG	49.9 nM	298 nM		
UCCUCCUCCGGAAGGAGGAGGAGUUGCGAUACCAGCCCGGAAACGGGCCCUUGGCAGCGCACAUGAGGAUCACCCAUGUCAUGUU			18.4 nM	24.1 nM
UCGUGUGUUUCGGAUACCAGUGUGGUCGAUACAUGAGGAUCACCCAUGUGAGAGGAGGUACACCCUUGGCAGCUGGCUGUUGCGG	72 nM	86.4 nM		
UCUUACUUGGUAGAUACCAGCGUGUUAUCUUUCUUUUGACAUGAGGAUCACCCAUGUAUAUGCCCUUGGCAGCUGCAUAGUGUGU	34.9 nM	35.1 nM		
UCUUGGUCCGCAAGGACCGUGAGUUGCGAUACCAGCACGGUAACGUGCCCUUGGCAGCGCACAUGAGGAUCACCCAUGUGGUGUU			281 nM	318 nM
UGACAUUGCUCAGAUACCAGACAUGAGGAUCACCCAUGUGCCAAACGUACAAUAAUAAAUGUCCCUUGGCAGCUGAGCAAUGUCU			11.3 nM	101 nM
UGACAUUGCUGCGAUACCAGACAUGAGGAUCACCCAUGUACCAAGGUACCCGAAAGGAAUGUCCCUUGGCAGCGCAGCAAUGUCU			9.4 nM	21.2 nM
UGCGAUUGCUCAGAUACCAGACAUGAGGAUCACCCAUGUACCAAGGUAAAGAAAUAACGUGUCCCUUGGCAGCUGAGCAAUCGCU			10.2 nM	98.4 nM
